Screens as filed in PubChem.
Sampled rows, rich in hits. Any-hit rate of the full collection: about 2.3%.
CSN inh: inhibitors of CSN-mediated cullin deneddylation, primary screen, biochemical, fluorescence polarization, uHTS | Purified CSN, SCF-Nedd8-OG deneddylation | inhibition, % at 12.5 µM | 360,000 tested, 0.38% active;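 active means pattern-corrected inhibition above about 35%, with an unprinted fluorescence ratio check between 0.5 and 1.5, limit read from the data, passing the limit was not always enough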;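 further: 0% = enzyme with substrate and 100% = substrate without enzyme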
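Detection – fluorescence polarization · System – HEK293T-derived human Csn5 enzyme · Controls – substrate-only high control, full reaction low control · Timing – 90 min, room temperature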
Rpn11 block: Rpn11 (PSMD14) deubiquitinase inhibitors, primary screen, biochemical, fluorescence polarization, uHTS; human 26S proteasome, Ub4-pepOG fluorescence polarization; 20S core pre-blocked with epoxomicin; 360,000 tested, 0.59% active; inhibition, % at 20 µM;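 active means inhibition at 20 µM, scaled to each plate's controls, above about 33%, limit read from the data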
MT1-MMP act inh: blockers of MT1-MMP proenzyme processing, primary screen, HT1080 RFP-PRO-GFP cells, GFP/RFP fluorescence | GFP/RFP ratio fluorescence, overnight; percent of plate control window, DMSO zero | GFP/RFP ratio change, % at 20 µM | 360,000 tested, 0.061% active | AID 651647, 2012;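 active means GFP/RFP ratio change of at least 30% with cell ATP level not reduced by more than half and red fluorescence within 50% of control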
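Test system: HT1080 cells expressing an RFP-PRO-GFP fluorescent reporter construct / Compound dosing: single-point 20 µM compound, 1% DMSO / Schedule: cells overnight before dosing, compound overnight, 37 °C, 5% CO2 / Evaluation: GFP/RFP fluorescence ratio / Control set: DMSO and RFP-L50D-GFP cell wells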
SUMO1 PPI mod: modulators of SUMO1 protein-protein interactions, primary screen, biochemical, uHTS; inhibition, % at 20 µM; 360,000 tested, 0.33% active; SUMO1 binding to a labelled peptide, TR-FRET, 1 h; Small ubiquitin-related modifier 1 (Homo sapiens), P63165; in the data active means inhibition above about 37%
DNMT1 block: human DNMT1 methyltransferase inhibitors, primary screen, biochemical, molecular beacon, fluorescence, HinP1I cleavage, uHTS; DNA (cytosine-5)-methyltransferase 1 (Homo sapiens), P26358; inhibition (reported as % activation of signal), % at 10 µM; 360,000 tested, 0.83% active; AID 588458, 2011; in the data active means inhibition above about 50%
Target sequence (P26358 504-1616 limits assumed): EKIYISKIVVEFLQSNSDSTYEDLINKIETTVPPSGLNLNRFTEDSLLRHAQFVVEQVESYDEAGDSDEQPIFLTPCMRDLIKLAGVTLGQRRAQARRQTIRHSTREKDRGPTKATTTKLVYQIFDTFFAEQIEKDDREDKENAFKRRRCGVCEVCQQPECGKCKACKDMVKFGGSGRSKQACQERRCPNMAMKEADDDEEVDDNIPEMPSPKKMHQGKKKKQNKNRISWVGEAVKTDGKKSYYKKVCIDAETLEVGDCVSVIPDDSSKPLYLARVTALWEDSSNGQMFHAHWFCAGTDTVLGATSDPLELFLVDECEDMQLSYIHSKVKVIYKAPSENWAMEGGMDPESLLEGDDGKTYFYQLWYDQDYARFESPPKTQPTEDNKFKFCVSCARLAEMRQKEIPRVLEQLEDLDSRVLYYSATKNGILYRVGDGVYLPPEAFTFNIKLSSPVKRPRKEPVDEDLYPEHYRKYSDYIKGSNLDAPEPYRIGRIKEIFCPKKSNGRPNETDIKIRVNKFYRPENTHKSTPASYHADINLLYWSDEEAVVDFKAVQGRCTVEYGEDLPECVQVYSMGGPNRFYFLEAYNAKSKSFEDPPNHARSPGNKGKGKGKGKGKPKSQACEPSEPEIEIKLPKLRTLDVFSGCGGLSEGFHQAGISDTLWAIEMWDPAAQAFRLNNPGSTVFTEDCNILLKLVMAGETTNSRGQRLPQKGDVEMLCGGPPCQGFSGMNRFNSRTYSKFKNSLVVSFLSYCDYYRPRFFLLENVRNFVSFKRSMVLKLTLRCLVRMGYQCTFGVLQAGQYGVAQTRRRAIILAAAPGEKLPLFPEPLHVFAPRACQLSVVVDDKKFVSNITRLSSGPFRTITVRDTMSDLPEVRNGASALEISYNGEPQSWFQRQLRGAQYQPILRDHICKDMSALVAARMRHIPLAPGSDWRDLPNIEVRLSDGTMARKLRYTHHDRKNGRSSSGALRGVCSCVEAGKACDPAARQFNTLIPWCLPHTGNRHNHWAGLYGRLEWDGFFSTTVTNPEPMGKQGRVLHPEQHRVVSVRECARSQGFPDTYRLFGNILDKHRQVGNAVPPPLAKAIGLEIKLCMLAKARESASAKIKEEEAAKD
SKN-1 inh: suppressors of acrylamide-induced Pgst-4::GFP reporter in worms, primary screen, SKN-1 inhibitor project, whole organism, uHTS, GFP/RFP fluorescence ratio, strain VP596. C. elegans VP596 Pgst-4::GFP/RFP ratio, 24 h. inhibition, % at 21.8 µM. 360,000 tested, 0.49% active;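 active means interference check ratio from 0.5 to 1.5 plus GFP to RFP signal ratio inhibition reaching or exceeding a fixed threshold, cut at about 30% in these data, passing the limit was not always enough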
An asterisk follows results filed as active; / = no result given.

SMILES | CSN inh | Rpn11 block | MT1-MMP act inh | SUMO1 PPI mod | DNMT1 block | SKN-1 inh
Cc1cccc(NC(=O)CNC(=O)CSc2ncccn2)c1C | -4.6 | -5.2 | -1.4 | 22.9 | 2.9 | 15.7
Clc1ccc(-c2nnc(-c3ccccc3)c(N3CCSCC3)n2)cc1 | -1.7 | 2.1 | -6.4 | -0.9 | -0.5 | 38.2*
COc1ccccc1C(=O)Nc1ccc(Br)c2cccnc12 | -1.7 | 6.3 | -3.3 | 2.2 | -7.2 | 38.9*
OC(Cc1ccccc1)c1ncc(-c2ccc3ccccc3c2)[nH]1 (stereo unspecified) | 4.8 | 1.0 | 0.8 | -8.5 | -10.7 | 19.0
COC(=O)c1ccccc1NC(=O)CC(=O)Nc1ccccc1C(=O)OC | 1.1 | -2.3 | -4.9 | -0.1 | 0.9 | -3.4
Oc1ccc(N=Cc2ccc(O)c(O)c2)cc1 | 12.2 | 7.3 | 16.2 | 50.8* | 65.4* | 2.4
CC(C)(C)c1ccc(S(=O)(=O)NC(=O)C2(C)CCN2C(=O)Cc2ccc(-c3ccccc3)cc2)cc1 (stereo unspecified) | -1.8 | 6.4 | 9.0 | 11.2 | 3.2 | 4.8
COc1ccc(OCCN(C)C(=O)c2cccc(S(=O)(=O)N(C)c3ccccc3)c2)cc1 | -1.9 | 5.3 | 3.1 | 2.1 | -1.7 | 36.7*
N=C1S/C(=C\c2ccc(-c3cccc(Cl)c3)o2)C(=O)N1c1nccs1 | 2.8 | 6.2 | -42.5 | 22.8 | 111.7* | 8.0
OC(c1cc(F)cc(Cl)c1)c1ncc(-c2ccccc2Cl)[nH]1 (stereo unspecified) | -6.0 | -4.2 | -1.9 | 0.2 | -5.3 | 1.6
CC1=C(C#N)c2nc(N)c(C#N)c(C)c2/C1=C\c1ccc(-c2ccccc2C(=O)O)o1 | 23.4 | 1.8 | 49.2 | 29.7 | 61.9* | 43.4*
O=[N+]([O-])c1ccc(Oc2cccc(Br)c2)c2ccncc12 | -6.0 | -10.1 | -9.7 | -18.6 | -3.5 | 4.8
COc1ccc(CNC(=O)c2cccc3c(-c4cnn(C)c4)coc23)cc1OC | 1.6 | -8.2 | -4.1 | 6.4 | 2.2 | 9.6
CC1CN(C(=O)c2cccs2)CCN1C(=O)c1cccs1 (stereo unspecified) | 2.5 | -14.3 | -3.7 | 1.1 | 4.8 | 43.2*
COc1cc2c(ccc3cc(OC)c(OC)c(O)c32)cc1O | 34.9 | / | -2.3 | 33.9 | 84.9* | -16.4
COc1ccc(C(O)c2ncc(-c3ccccc3C)[nH]2)cc1F (stereo unspecified) | 7.1 | 6.8 | -3.3 | -0.4 | 0.8 | -3.7
O=C1c2ccccc2NC(c2cccc(Cl)c2)N1N=C1CCCCCC1 (stereo unspecified) | 57.4* | 2.0 | -1.0 | -3.6 | -3.9 | 2.8
O=c1oc2c(O)c(O)cc3c(=O)oc4c(O)c(O)cc1c4c23 | 54.9 | 39.2 | -2.2 | 94.4* | 88.5* | -17.2
Cc1cc2c(cc1C)NC(CC(=O)NCc1ccccc1)C(=O)N2 (stereo unspecified) | 0.6 | 53.4* | -14.1 | -11.3 | 5.6 | 9.0
N#C/C(=C\c1ccc(OCc2ccc(Br)cc2)cc1)C(=O)Nc1cccc(C(=O)O)c1 | 24.1 | 8.5 | 0.6 | 57.5* | 27.6 | 2.9
Cc1ccc(S(=O)(=O)C[C@@H]2OC[C@H](Cc3ccccc3)N2S(=O)(=O)c2ccc(C)cc2)cc1 | -7.7 | / | -3.2 | 0.7 | / | 9.1
O=c1c2ccccc2ncn1-c1cccc(Cl)c1 | -7.0 | -7.5 | -0.2 | 2.9 | 4.3 | 16.1
CSc1ccc(C2C(C#N)=C(N)N(c3ccccc3)C3=C2C(=O)CCC3)cc1 (stereo unspecified) | 3.8 | 5.8 | -4.2 | -4.5 | -3.6 | 30.7
Nc1nc(=O)n(C2CCC(CO)O2)cc1F (stereo unspecified) | 5.8 | / | 2.9 | 0.5 | / | 6.2
CN1CCN(/N=C/c2ccc(-c3ccccc3)cc2)CC1 | -0.9 | 2.4 | -2.7 | -14.4 | -1.8 | 79.3*
SMILES | CSN inh | Rpn11 block | MT1-MMP act inh | SUMO1 PPI mod | DNMT1 block | SKN-1 inh
O=C(Nc1nccs1)c1csc([C@H]2C[C@H](O)[C@@H](CO)O2)n1 | -2.2 | -4.5 | 1.0 | -1.6 | 16.4 | -3.8
Cc1ccc(/C=C/C(=O)Nc2cc(S(=O)(=O)N3CCOCC3)ccc2N2CCOCC2)cc1 | 1.5 | 2.8 | -0.9 | -9.0 | 6.4 | -3.0
Cc1c(C(=O)O)sc2nc(CSc3nnc(-c4ccc(F)cc4)n3C)[nH]c(=O)c12 | -4.1 | 3.7 | -4.6 | 16.3 | 1.1 | -15.4
Cn1c(/N=C/c2c(O)ccc3ccccc23)nc2ccccc21 | 2.8 | -12.0 | 6.4 | 81.7* | 4.0 | 14.5
O=C(CSCc1ccc(Cl)cc1)N1CCOCC1 | 3.6 | -2.0 | 0.8 | 1.3 | -3.6 | -0.7
CC(C)(C)OC(=O)N/N=C/c1cc(N=Nc2ccccc2)ccc1O | -2.8 | -4.5 | 8.3 | -0.1 | 0.6 | -1.4
Cc1c(NC(=O)CSc2ccc(Cl)cc2)c(=O)n(-c2ccccc2)n1C | 1.8 | -3.5 | -0.3 | 0.1 | 0.6 | 0.7
CC(=O)Nc1ccc2c3c(cccc13)C(=O)N(c1ccccc1)C2=O | -10.0 | 0.7 | -5.5 | -6.1 | 0.5 | 0.3
O=c1c2ccccc2oc2ccc(-c3ccc4cc[nH]c4c3)cc12 | -0.7 | -5.0 | 11.1 | -3.2 | -12.8 | 69.5*
Nc1c(C(=O)N/N=C/c2cccnc2)oc2nc(-c3ccco3)cc(-c3ccco3)c12 | 46.8 | -48.5 | -10.9 | 25.5 | -7.5 | 7.4
CCCNC(=O)CN1CCN(c2cc3ccccc3c(Cl)n2)CC1 | 100.3* | -0.6 | -1.1 | -11.9 | -5.8 | 0.0
Clc1ccc(-c2nnc(-c3cccnc3)o2)cc1 | -1.6 | -0.3 | -4.1 | 6.0 | -0.7 | 40.5*
Cc1ccc(COC(=O)Cc2coc3cc(O)ccc23)cc1 | -1.1 | 7.8 | 3.0 | 8.8 | 2.2 | 16.5
O=C(Cn1c(C(F)(F)F)nc2ccccc21)c1ccc(F)cc1 | 3.2 | 3.3 | 0.8 | -0.5 | -6.3 | 35.4*
Cc1ccc(CSCC(=O)N2CCOCC2)cc1 | -1.0 | 3.1 | -1.9 | -2.6 | -1.9 | 44.3*
COc1cc(SC)ccc1C(=O)Nc1nccs1 | -8.7 | 0.7 | -2.5 | -0.4 | 11.0 | 44.2*
